Measured values as given in ChEMBL document CHEMBL4376827, “Structure-Activity Relationship Studies To Identify Affinity Probes in Bis-aryl Sulfonamides That Prolong Immune Stimuli” (J Med Chem, 2019).

What was measured:
Homo sapiens [1] = organism: Homo sapiens; experiment: Activation of LPS-induced NF-kappaB activity in human THP1-Blue-NF-kappaB cells assessed as increase in SEAP reporter activity at 5 uM incubated for 20 hrs by quanti-blue SEAP assay relative to control
Procedure, shortened: (§1)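 THP1-Blue NF-κB cells, 10^5/well, in RPMI with 10% FBS, pen/strep and Normocin. Compound (5 μM single point or graded concentrations, 0.05% DMSO) is added together with LPS; methods give final LPS 10 μg/mL, table footnote gives 10 ng/mL. Supernatant SEAP is read after 20 h by QuantiBlue colorimetry at 630 nm.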

Homo sapiens [2] = organism: Homo sapiens; experiment: Activation of IFNalpha signalling in human ISRE-bla-THP1 cells assessed as increase in type-1 IFN-alpha induced ISRE activity at 5 uM preincubated for 16 hrs followed by CCF4-AM substrate addition and measured after 3 hrs by FRET based assay relative to control; type: cell-based
Procedure, shortened: (§2)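 ISRE-bla THP-1 cells, 5×10^4/well, in RPMI with 10% dialyzed FBS, 0.1 mM non-essential amino acids, 1 mM pyruvate and pen/strep. Cells are co-treated with IFN-α (final 100 U/mL) and compound: 5 μM single point or graded concentrations, 0.05% DMSO. After 16 h, CCF4-AM is added for 3 h at RT in the dark.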

THP-1 = experiment: Cytotoxicity against human THP1 cells assessed as reduction in cell viability at 5 uM incubated for 18 hrs by MTT assay relative to control; settings: thp-1, 18 h
[3] = Activation of LPS-induced NF-kappaB activity in human THP1-Blue-NF-kappaB cells assessed as increase in SEAP reporter activity incubated for 20 hrs by quanti-blue SEAP assay; procedure, shortened: as §1
[4] = Activation of IFNalpha signalling in human ISRE-bla THP1 cells assessed as increase in type-1 IFN-alpha induced ISRE activity preincubated for 16 hrs followed by CCF4-AM substrate addition and measured after 3 hrs by FRET based assay; type: cell-based; settings: THP-1; procedure, shortened: as §2

Row | Activity (Homo sapiens [1]) | EC50 [3] | EC50 [4] | Structure (SMILES) | Activity (Homo sapiens [2]) | Activity (THP-1)
1 | 102% | – | – | CCCc1ccc(S(=O)(=O)Nc2cc(OC)c(Cl)cc2OC)cc1 | 103% | 85.7%
2 | 101% | – | – | COc1cc(NS(=O)(=O)c2ccc(N)cc2)c(OC)cc1Cl | 103% | 96%
3 | 103% | – | – | COc1cc(NS(=O)(=O)c2ccc(CN)cc2)c(OC)cc1Cl | 111% | 97%
4 | 98% | – | – | COc1cc(NS(=O)(=O)c2ccc(Oc3ccccc3)cc2)c(OC)cc1Cl | 95% | 91.3%
5 | 96% | – | – | COc1cc(NS(=O)(=O)c2ccccc2OC)c(OC)cc1Cl | 101% | 92.1%
6 | 215% | – | – | CCOc1ccc(S(=O)(=O)Nc2cc(OC)c(N=[N+]=[N-])cc2OC)cc1 | 201% | 76.6%
7 | 101% | – | – | COc1cc(NS(=O)(=O)c2ccc([N+](=O)[O-])cc2)c(OC)cc1Cl | 103% | 97.4%
8 | 103% | – | – | COc1cc(NS(=O)(=O)c2ccc(C(N)=O)cc2)c(OC)cc1Cl | 94% | 91%
9 | 158% | – | – | COc1ccc(S(=O)(=O)Nc2cc(OC)c(Cl)cc2OC)cc1N | 166% | 77.3%
10 | 226% | 1850 nM | 1400 nM | COc1ccc(S(=O)(=O)Nc2cc(OC)c(Cl)cc2OC)cc1 | 219% | 69.6%
11 | 89% | – | – | COc1cc(NS(=O)(=O)c2ccc(C(=O)O)cc2)c(OC)cc1Cl | 104% | 98.2%
12 | 101% | – | – | CCCCOc1ccc(S(=O)(=O)Nc2cc(OC)c(Cl)cc2OC)cc1 | 106% | 95.3%
13 | 104% | – | – | COc1cc(NS(=O)(=O)c2ccc(OC)c(N=[N+]=[N-])c2)c(OC)cc1Cl | 104% | 87.2%
14 | 87% | – | – | COc1cc(NS(=O)(=O)c2ccc(OC)c(Br)c2)c(OC)cc1Cl | 101% | 85%
15 | 103% | – | – | CNC(=O)c1ccc(S(=O)(=O)Nc2cc(OC)c(Cl)cc2OC)cc1 | 105% | 77%
16 | 97% | – | – | C#CCOc1ccc(S(=O)(=O)Nc2cc(OC)c(Cl)cc2OC)cc1 | 99% | 80.9%
17 | 149% | – | – | CCCOc1ccc(S(=O)(=O)Nc2cc(OC)c(Cl)cc2OC)cc1 | 125% | 71.3%
18 | 116% | – | – | COc1cccc(S(=O)(=O)Nc2cc(OC)c(Cl)cc2OC)c1 | 104% | 79.6%
19 | 97% | – | – | COc1cc(NS(=O)(=O)c2ccc(C#N)cc2)c(OC)cc1Cl | 106% | 102.9%
20 | 189% | – | – | CCOC(=O)c1ccc(S(=O)(=O)Nc2cc(OC)c(Cl)cc2OC)cc1 | 169% | 70.8%
21 | 98% | – | – | COc1cc(NS(=O)(=O)c2ccc(O)cc2)c(OC)cc1Cl | 104% | 85.2%
22 | 191% | – | – | COC(=O)c1ccc(S(=O)(=O)Nc2cc(OC)c(Cl)cc2OC)cc1 | 202% | 74.4%

Continued, compound first:

Row | Structure (SMILES) | Activity (Homo sapiens [1]) | EC50 [3] | EC50 [4] | Activity (Homo sapiens [2]) | Activity (THP-1)
23 | CCOC(=O)CCCN(c1cc(OC)c(Cl)cc1OC)S(=O)(=O)c1ccc(OCC)cc1 | 199% | – | – | 199% | 80.1%
24 | CCCCCN(c1cc(OC)c(Cl)cc1OC)S(=O)(=O)c1ccc(OCC)cc1 | 135% | – | – | 105% | 72.9%
25 | CCOc1ccc(S(=O)(=O)Nc2ccc(Cl)c(OC)c2)cc1 | 126% | – | – | 99% | 83.7%
26 | CCCCCCCCCCCCN(c1cc(OC)c(Cl)cc1OC)S(=O)(=O)c1ccc(OCC)cc1 | 97% | – | – | 100% | 93%
27 | CCOc1ccc(S(=O)(=O)Nc2cc(OC)c([N+](=O)[O-])cc2OC)cc1 | 133% | – | – | 110% | 79.2%
28 | CCOC(=O)CN(c1cc(OC)c(Cl)cc1OC)S(=O)(=O)c1ccc(OCC)cc1 | 202% | – | – | 184% | 81.4%
29 | CCOc1ccc(S(=O)(=O)N(CC(C)C)c2cc(OC)c(Cl)cc2OC)cc1 | 175% | – | – | 193% | 76.7%
30 | CCOc1ccc(S(=O)(=O)N(CCCNC(=O)CCCCCNC(=O)c2ccc3c(c2)C(=O)OC32c3ccc(O)cc3Oc3cc(O)ccc32)c2cc(OC)c(Cl)cc2OC)cc1 | – | – | – | 96% | 98.1%
31 | CCOc1ccc(S(=O)(=O)N(CCCNC(=O)c2ccc(-c3c4ccc(=[N+](C)C)cc-4oc4cc(N(C)C)ccc34)c(C(=O)O)c2)c2cc(OC)c(Cl)cc2OC)cc1 | 111% | – | – | 123% | 76.9%
32 | C#CCOCCOCCOCCN(c1cc(OC)c(Cl)cc1OC)S(=O)(=O)c1ccc(OCC)cc1 | 107% | – | – | 130% | 73.7%
33 | CCOc1ccc(S(=O)(=O)N(CCc2ccccc2)c2cc(OC)c(Cl)cc2OC)cc1 | 131% | – | – | 141% | 44%
34 | CCCCCCN(c1cc(OC)c(Cl)cc1OC)S(=O)(=O)c1ccc(OCC)cc1 | 81% | – | – | 99% | 95.2%
35 | C#CCN(c1cc(OC)c(Cl)cc1OC)S(=O)(=O)c1ccc(OCC)cc1 | 232% | – | – | 213% | 72%
36 | C#CCN(c1cc(OC)c(N=[N+]=[N-])cc1OC)S(=O)(=O)c1ccc(OCC)cc1 | 217% | – | – | 182% | 73.4%
37 | CCOc1ccc(S(=O)(=O)N(CCCNC(=O)OC(C)(C)C)c2cc(OC)c(Cl)cc2OC)cc1 | 134% | – | – | 140% | 75.6%
38 | CCOc1ccc(S(=O)(=O)Nc2ccc(Cl)cc2OC)cc1 | 141% | – | – | 109% | 78.3%
39 | CCOc1ccc(S(=O)(=O)N(CCCN)c2cc(OC)c(Cl)cc2OC)cc1.Cl | 189% | 3320 nM | 3040 nM | 182% | 71%
40 | CCCCCCCN(c1cc(OC)c(Cl)cc1OC)S(=O)(=O)c1ccc(OCC)cc1 | 108% | – | – | 95% | 90.4%

Row | Structure (SMILES) | Activity (Homo sapiens [1]) | EC50 [3] | EC50 [4] | Activity (Homo sapiens [2]) | Activity (THP-1)
41 | CCOc1ccc(S(=O)(=O)N(CCCC(=O)O)c2cc(OC)c(Cl)cc2OC)cc1 | 230% | – | – | 151% | 73.4%
42 | CCOc1ccc(S(=O)(=O)N(CCCO)c2cc(OC)c(Cl)cc2OC)cc1 | 219% | – | – | 178% | 68.5%
43 | CCOc1ccc(S(=O)(=O)N(CCCNC(=O)CCCC[C@H]2SC[C@H]3NC(=O)N[C@H]32)c2cc(OC)c(N=[N+]=[N-])cc2OC)cc1 | 162% | – | – | 140% | 73.8%
44 | CCCN(c1cc(OC)c(Cl)cc1OC)S(=O)(=O)c1ccc(OCC)cc1 | 227% | – | – | 199% | 71.6%
45 | CCOc1ccc(S(=O)(=O)N(c2cc(OC)c(Cl)cc2OC)C(C)C)cc1 | 76% | – | – | 169% | 103.2%
46 | CCOc1ccc(S(=O)(=O)N(CCCNC(=O)CCCC[C@H]2SC[C@H]3NC(=O)N[C@H]32)c2cc(OC)c(Cl)cc2OC)cc1 | 195% | – | – | 175% | 69.6%
47 | CCOc1ccc(S(=O)(=O)Nc2cc(OC)c(Cl)c(OC)c2)cc1 | 179% | – | – | 218% | 71.4%
48 | CCOc1ccc(S(=O)(=O)N(CCCN)c2cc(OC)c(N=[N+]=[N-])cc2OC)cc1.Cl | 138% | – | – | 117% | 68.9%
49 | C#CCCCN(c1cc(OC)c(Cl)cc1OC)S(=O)(=O)c1ccc(OCC)cc1 | 182% | – | – | 184% | 70.7%
50 | CCCCN(c1cc(OC)c(Cl)cc1OC)S(=O)(=O)c1ccc(OCC)cc1 | 192% | – | – | 156% | 77.7%
51 | CCOc1ccc(S(=O)(=O)Nc2cc(OC)c(Br)cc2OC)cc1 | 176% | – | – | 235% | 68.8%
52 | CCOc1ccc(S(=O)(=O)Nc2cc(OC)c(N)cc2OC)cc1 | 101% | – | – | 102% | 92.2%
53 | CCNC(=O)CCCN(c1cc(OC)c(Cl)cc1OC)S(=O)(=O)c1ccc(OCC)cc1 | 206% | – | – | 137% | 78.2%
54 | COc1cc(NS(=O)(=O)c2ccc(CNC(=O)OC(C)(C)C)cc2)c(OC)cc1Cl | 100% | – | – | 101% | 109.2%
55 | CCOc1ccc(S(=O)(=O)N(Cc2ccccc2)c2cc(OC)c(Cl)cc2OC)cc1 | 181% | – | – | 159% | 71.7%
56 | C#CCCN(c1cc(OC)c(Cl)cc1OC)S(=O)(=O)c1ccc(OCC)cc1 | 206% | – | – | 201% | 70.1%
57 | CCOc1ccc(S(=O)(=O)Nc2cc(OC)ccc2OC)cc1 | 116% | – | – | 96% | 73.1%
